{"source": "ChEMBL document CHEMBL4251573", "about": "“Synthesis and biological evaluation of N-substituted 3-oxo-1,2,3,4-tetrahydro-quinoxaline-6-carboxylic acid derivatives as tubulin polymerization inhibitors” (Eur J Med Chem, 2018)", "key": {"HeLa [1]": {"test_system": "HeLa", "experiment": "Induction of apoptosis in human HeLa cells assessed as late apoptotic cells at 0.15 uM after 24 hrs by annexin V-FITC/propidium iodide staining-based flow cytometric method (reference value: 0.15%)", "format": "functional"}, "HeLa [2]": {"test_system": "HeLa", "experiment": "Cell cycle arrest in human HeLa cells assessed as accumulation at G2/M phase at 0.15 uM after 24 hrs by propidium iodide staining-based flow cytometric method (reference value: 19.9%)", "format": "functional"}, "HeLa [3]": {"test_system": "HeLa", "experiment": "Induction of apoptosis in human HeLa cells assessed as late apoptotic cells at 0.10 uM after 24 hrs by annexin V-FITC/propidium iodide staining-based flow cytometric method (reference value: 0.15%)", "format": "functional"}, "HeLa [4]": {"test_system": "HeLa", "experiment": "Induction of apoptosis in human HeLa cells assessed as early apoptotic cells at 0.20 uM after 24 hrs by annexin V-FITC/propidium iodide staining-based flow cytometric method (reference value: 2.31%)", "format": "functional"}, "HeLa [5]": {"test_system": "HeLa", "experiment": "Cell cycle arrest in human HeLa cells assessed as accumulation at sub G1 phase at 0.15 uM after 24 hrs by propidium iodide staining-based flow cytometric method (reference value: 7.6%)", "format": "functional"}, "HeLa [6]": {"test_system": "HeLa", "experiment": "Cell cycle arrest in human HeLa cells assessed as accumulation at G2/M phase at 0.10 uM after 24 hrs by propidium iodide staining-based flow cytometric method (reference value: 19.9%)", "format": "functional"}, "HeLa [7]": {"test_system": "HeLa", "experiment": "Induction of apoptosis in human HeLa cells assessed as viable cells at 0.20 uM after 24 hrs by annexin V-FITC/propidium iodide staining-based flow cytometric method (reference value: 97.39%)", "format": "functional", "settings": "read-out: Activity"}, "HeLa [8]": {"test_system": "HeLa", "experiment": "Induction of apoptosis in human HeLa cells assessed as viable cells at 0.10 uM after 24 hrs by annexin V-FITC/propidium iodide staining-based flow cytometric method (reference value: 97.39%)", "format": "functional", "settings": "read-out: Activity"}, "HeLa [9]": {"test_system": "HeLa", "experiment": "Induction of apoptosis in human HeLa cells assessed as necrotic cells at 0.20 uM after 24 hrs by annexin V-FITC/propidium iodide staining-based flow cytometric method (reference value: 0.15%)", "format": "functional"}, "HeLa [10]": {"test_system": "HeLa", "experiment": "Cell cycle arrest in human HeLa cells assessed as accumulation at S phase at 0.15 uM after 24 hrs by propidium iodide staining-based flow cytometric method (reference value: 10.3%)", "format": "functional"}, "HeLa [11]": {"test_system": "HeLa", "experiment": "Cell cycle arrest in human HeLa cells assessed as accumulation at sub G1 phase at 0.25 uM after 24 hrs by propidium iodide staining-based flow cytometric method (reference value: 7.6%)", "format": "functional"}, "HeLa [12]": {"test_system": "HeLa", "experiment": "Cell cycle arrest in human HeLa cells assessed as accumulation at G0/G1 phase at 0.20 uM after 24 hrs by propidium iodide staining-based flow cytometric method (reference value: 62.2%)", "format": "functional"}, "HeLa [13]": {"test_system": "HeLa", "experiment": "Induction of apoptosis in human HeLa cells assessed as membrane blebbing at 0.10 to 0.20 uM by microscopic method", "format": "functional, cell-based", "procedure,_shortened": "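Morphology of HeLa cells was examined by light microscopy after 24 h exposure to 0.10, 0.15 or 0.20 μM, or 0.1% DMSO, alongside the annexin V/PI experiment.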"}}, "note": "Activity calls are given as the source filed them. The rule behind the calls is not given here."}
{"molecule": "COC(=O)c1ccc2c(c1)NC(=O)CN2C(=O)c1cc(OC)c(OC)c(OC)c1", "values": [{"measurement": "Activity", "setting": "HeLa [1]", "result": 9.95, "unit": "%"}, {"measurement": "Activity", "setting": "HeLa [2]", "result": 29.2, "unit": "%"}, {"measurement": "Activity", "setting": "HeLa [3]", "result": 7.87, "unit": "%"}, {"measurement": "Activity", "setting": "HeLa [4]", "result": 17.05, "unit": "%"}, {"measurement": "Activity", "setting": "HeLa [5]", "result": 31.6, "unit": "%"}, {"measurement": "Activity", "setting": "HeLa [6]", "result": 21.8, "unit": "%"}, {"measurement": "viability at 0.2 µM", "setting": "HeLa [7]", "result": 62.2, "unit": "%"}, {"measurement": "viability at 0.1 µM", "setting": "HeLa [8]", "result": 76.1, "unit": "%"}, {"measurement": "Activity", "setting": "HeLa [9]", "result": 6.36, "unit": "%"}, {"measurement": "Activity", "setting": "HeLa [10]", "result": 8.3, "unit": "%"}, {"measurement": "Activity", "setting": "HeLa [11]", "result": 33.1, "unit": "%"}, {"measurement": "Activity", "setting": "HeLa [12]", "result": 18.4, "unit": "%"}, {"measurement": "Activity", "setting": "HeLa [13]", "result": "Active"}]}
